{"source": "PubChem BioAssay", "note": "Activity calls are given as the source filed them.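 Rule for the calls, unless noted: active = mean duplicate potentiation above the buffer control mean plus 5 SD of buffer wells; inactive = the rest.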"}
{"tested_on": "not listed separately", "experiment": "thallium flux activation in parental CHO cells, counter-screen for KCNQ1 potentiator project (AID 493006;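 active = duplicate-averaged activation above buffer control mean plus 5 SD of those controls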)", "conditions": "parental CHO-K1 cells, FluxOR thallium flux, at 10 µM; hits give high values", "in_short": "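Assay system: parental CHO-K1 cells lacking KCNQ1, loaded with FluxOR thallium dye; timing: dye 90 min RT, compound 20 min RT; signal: kinetic thallium-flux fluorescence; repeats: duplicate wells per compound, percent values averaged; benchmarks: buffer and R-L3 controls; reagent: Potassium/thallium depolarization pulse; read-out: fluorescence change ratio scaled 0% buffer, 100% R-L3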"}
{"smiles": "O=C(NC(=S)Nc1ccccc1N1CCOCC1)c1cccc([N+](=O)[O-])c1", "outcome": "inactive"}
{"smiles": "Cc1nc2ccccn2c1C(=O)N/N=C/c1ccccc1", "outcome": "inactive"}
{"smiles": "COc1ccc(OCC(=O)Nc2cccc(C(C)=O)c2)cc1", "outcome": "inactive"}
{"smiles": "S=c1nc(-c2ccc(Br)cc2)oc2c1CCCC2", "outcome": "inactive"}
{"target": "Potassium voltage-gated channel subfamily KQT member 1 (Homo sapiens) (UniProt P51787)", "sequence (P51787 whole entry, looked up)": "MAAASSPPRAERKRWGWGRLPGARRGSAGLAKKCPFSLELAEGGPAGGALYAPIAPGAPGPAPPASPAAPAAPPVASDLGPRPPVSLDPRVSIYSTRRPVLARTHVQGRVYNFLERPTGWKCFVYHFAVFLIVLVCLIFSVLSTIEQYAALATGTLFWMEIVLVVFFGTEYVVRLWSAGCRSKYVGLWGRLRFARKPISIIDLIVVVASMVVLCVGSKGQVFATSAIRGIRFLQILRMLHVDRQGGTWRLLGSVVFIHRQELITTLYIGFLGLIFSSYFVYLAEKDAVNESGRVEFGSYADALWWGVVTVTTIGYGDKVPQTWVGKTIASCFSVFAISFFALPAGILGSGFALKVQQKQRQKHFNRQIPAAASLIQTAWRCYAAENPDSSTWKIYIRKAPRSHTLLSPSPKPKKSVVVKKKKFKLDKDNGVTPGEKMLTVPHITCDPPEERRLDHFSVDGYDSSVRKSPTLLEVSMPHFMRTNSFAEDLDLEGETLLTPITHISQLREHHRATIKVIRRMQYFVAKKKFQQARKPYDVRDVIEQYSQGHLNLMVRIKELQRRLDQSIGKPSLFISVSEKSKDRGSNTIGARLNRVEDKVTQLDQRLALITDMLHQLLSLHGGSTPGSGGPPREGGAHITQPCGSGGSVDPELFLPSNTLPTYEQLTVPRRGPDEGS", "experiment": "KCNQ1 potassium channel potentiators, confirmation, FluxOR thallium flux, CHO cells, duplicates (AID 493007;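 active = potentiation averaged over duplicate wells exceeding buffer-only control mean by more than 3 SD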;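 for outcome: cells depolarized by a potassium plus thallium sulfate stimulus after compound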)", "conditions": "KCNQ1 cell line, FluxOR thallium flux fluorescence, at 10 µM; hits give high values, % of reference activator effect, buffer zero", "in_short": "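material = CHO cells stably expressing the KCNQ1 potassium channel | repeats = duplicate wells per compound | measure = percent activation between buffer and R-L3 responses | signal = FluxOR thallium-flux fluorescence, kinetic read | schedule = FluxOR dye loading 90 min, compound exposure 20 min, room temperature | control set = buffer and R-L3 controls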"}
{"smiles": "O=C(CCN1CCc2ccccc2CC1)c1ccc2c(c1)OCCO2", "potentiation": "38% (active)"}
{"smiles": "Cc1sc(NC(=O)CS(=O)(=O)c2ccccc2)c(C#N)c1C", "outcome": "inactive"}
{"smiles": "COc1ccc(N(Cc2ccccc2)S(=O)(=O)c2cccc(C(=O)O)c2)cc1", "outcome": "inactive"}
{"smiles": "CC/C(=N/NC(=O)c1ccc(Br)o1)c1ccc(Cl)cc1", "outcome": "inactive"}
{"smiles": "Cc1sc2nc(CSc3ccccc3)nc(N3CCN(C)CC3)c2c1C", "outcome": "inactive"}
{"smiles": "Cn1c(=O)nc2n(Cc3ccccc3)c3ccccc3cc-2c1=O", "outcome": "inactive"}
{"smiles": "CCOC(=O)NC(=S)Nc1ccc(C(C)(C)C)cc1Br", "potentiation": "123% (active)"}
{"smiles": "Oc1ccc2ccccc2c1N=Nc1nccs1", "potentiation": "258% (active)"}
{"smiles": "O=c1[nH]c2ccc(Cl)cc2c(-c2ccccc2)c1N1CCN(CCO)CC1", "outcome": "inactive"}
{"smiles": "Cc1ccc(Nc2c([N+](=O)[O-])ccc3nonc23)c(C)c1", "outcome": "inactive"}
{"smiles": "COc1cccc2sc(NNC(=O)c3nc4ccccc4s3)nc12", "potentiation": "191% (active)"}
{"smiles": "N#Cc1ccccc1NS(=O)(=O)c1cc2c3c(c1)CCC(=O)N3CCC2", "outcome": "inactive"}
{"smiles": "NC(=S)Nc1nc2ccccc2s1", "potentiation": "54.5% (active)"}
{"smiles": "Cc1cc(/C=N/NC(=O)c2nn(C)cc2Cl)c(C)n1-c1cccc(Br)c1", "outcome": "inactive"}
{"smiles": "Cc1ccc(-c2c(C)n([O-])c3c([n+]2=O)CCCC3)o1", "outcome": "inactive"}
{"smiles": "CCCN(Cc1ccccc1)C(=S)NC(=O)c1ccccc1[N+](=O)[O-]", "potentiation": "177% (active)"}
{"smiles": "CCC1Oc2ccc(C)cc2N(CC(=O)N(Cc2ccc(C)o2)C2CC(C)(C)NC(C)(C)C2)C1=O", "note": "(centres undefined)", "potentiation": "63.5% (active)"}
{"smiles": "COc1cc(/C=N/Nc2snc(SC)c2C#N)ccc1O", "outcome": "inactive"}
{"smiles": "C/C(=N\\NC(=S)Nc1cccc(C)c1)c1ccco1", "potentiation": "35% (active)"}
{"smiles": "CC(C)(C)C(=O)NC1CC2CCCC(C1)N2C(=O)Nc1ccccc1", "note": "(centres undefined)", "outcome": "inactive"}
{"smiles": "Fc1ccc(-c2csc(NC(=S)Nc3ccccc3)n2)cc1", "potentiation": "52.5% (active)"}
{"smiles": "O=C(NC(=S)Nc1ccc(N2CCCCC2)cc1)c1cccs1", "potentiation": "74.5% (active)"}
{"smiles": "Cc1ccc(C)c(S(=O)(=O)NCC(=O)N2CCCC2)c1", "outcome": "inactive"}
{"smiles": "CC1CN(S(=O)(=O)c2ccc(Cl)c(C(F)(F)F)c2)CC(C)O1", "note": "(centres undefined)", "outcome": "inactive"}
{"smiles": "S=c1[nH]c2ccc(Cl)cc2s1", "potentiation": "228% (active)"}
{"smiles": "Cc1ccc(Cn2c(SCC(=O)N3CC(=O)Nc4ccccc43)nc3ccccc3c2=O)cc1", "outcome": "inactive"}
{"smiles": "COc1ccc(S(=O)(=O)NCCCN2CCOCC2)cc1F", "outcome": "inactive"}
{"smiles": "O=C(NC(=S)Nc1ccc(N2CCOCC2)c(Cl)c1)c1sc2ccccc2c1Cl", "potentiation": "35.5% (active)"}
{"smiles": "Cc1cc(Cl)n2nc(C)c(-c3ccc(Cl)cc3)c2n1", "potentiation": "256% (active)"}
{"smiles": "O=C(NC(=S)Nc1ccccc1N1CCCCC1)c1cccs1", "potentiation": "133% (active)"}
{"smiles": "Cc1ccc(C)c(NC(=S)NNC(=O)c2csc3c2CCC(C)C3)c1", "note": "(centres undefined)", "potentiation": "116% (active)"}
{"smiles": "Oc1c(N=NC(=S)Nc2ccccc2F)c2ccccc2n1Cc1ccccc1F", "potentiation": "64% (active)"}
{"smiles": "S=c1[nH]cnc2scc(-c3ccccc3)c12", "potentiation": "52% (active)"}
{"smiles": "CCc1nnc(SCC(=O)Nc2nnc(C)s2)n1CC1CCCO1", "note": "(centres undefined)", "potentiation": "86.5% (active)"}
{"smiles": "C=CCn1c(O)c(N=NC(=S)Nc2ccccc2C)c2cc(S(=O)(=O)N3CCOCC3)ccc21", "potentiation": "45% (active)"}
{"smiles": "CC(Oc1ccc(Br)cc1)c1nc2c3ccccc3nc(=S)n2[nH]1", "note": "(centres undefined)", "potentiation": "45.5% (active)"}
{"smiles": "O=C(NC(=S)Nc1ccccc1N1CCOCC1)c1cccc([N+](=O)[O-])c1", "outcome": "inactive"}
{"smiles": "Cc1nc2ccccn2c1C(=O)N/N=C/c1ccccc1", "outcome": "inactive"}
{"smiles": "COc1ccc(OCC(=O)Nc2cccc(C(C)=O)c2)cc1", "outcome": "inactive"}
{"smiles": "S=c1nc(-c2ccc(Br)cc2)oc2c1CCCC2", "potentiation": "37% (active)"}
{"target": "Potassium voltage-gated channel subfamily KQT member 2 (Rattus norvegicus) (UniProt O88943)", "sequence (O88943 whole entry, looked up)": "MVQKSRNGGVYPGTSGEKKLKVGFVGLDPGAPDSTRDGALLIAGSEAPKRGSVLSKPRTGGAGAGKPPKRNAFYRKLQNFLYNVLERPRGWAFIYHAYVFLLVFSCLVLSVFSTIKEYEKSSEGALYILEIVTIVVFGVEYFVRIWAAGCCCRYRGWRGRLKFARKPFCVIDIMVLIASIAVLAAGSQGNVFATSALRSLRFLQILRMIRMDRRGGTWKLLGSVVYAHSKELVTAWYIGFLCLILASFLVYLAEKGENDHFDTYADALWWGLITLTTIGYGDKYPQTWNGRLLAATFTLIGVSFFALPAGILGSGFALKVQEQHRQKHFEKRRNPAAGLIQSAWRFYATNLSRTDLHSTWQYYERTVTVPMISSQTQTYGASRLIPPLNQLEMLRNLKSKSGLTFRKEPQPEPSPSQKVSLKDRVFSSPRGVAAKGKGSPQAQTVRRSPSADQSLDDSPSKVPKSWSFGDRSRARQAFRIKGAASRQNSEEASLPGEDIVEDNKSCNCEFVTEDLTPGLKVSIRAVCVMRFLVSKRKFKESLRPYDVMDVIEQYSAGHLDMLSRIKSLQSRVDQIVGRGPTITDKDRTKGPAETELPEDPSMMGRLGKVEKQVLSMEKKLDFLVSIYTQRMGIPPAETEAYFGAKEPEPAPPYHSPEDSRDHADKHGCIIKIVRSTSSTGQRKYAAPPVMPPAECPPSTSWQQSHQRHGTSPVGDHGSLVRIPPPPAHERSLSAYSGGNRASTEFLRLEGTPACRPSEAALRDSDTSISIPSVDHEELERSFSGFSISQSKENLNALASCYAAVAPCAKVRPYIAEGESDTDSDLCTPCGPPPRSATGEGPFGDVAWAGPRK", "experiment": "rat KCNQ2 channel potentiation, selectivity assay for KCNQ1 potentiator project, KCNQ2-CHO-K1 cells (AID 493009);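 note: assay conditions were tuned for KCNQ1 rather than KCNQ2 modulators; signal is max minus min fluorescence divided by baseline after thallium stimulus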", "conditions": "FluxOR thallium flux fluorescence, at 10 µM; hits give high values, scaled: buffer 0, activator control 100"}
{"smiles": "O=C(CCN1CCc2ccccc2CC1)c1ccc2c(c1)OCCO2", "potentiation": "176% (active)"}
{"smiles": "Cc1sc(NC(=O)CS(=O)(=O)c2ccccc2)c(C#N)c1C", "outcome": "inactive"}
{"smiles": "COc1ccc(N(Cc2ccccc2)S(=O)(=O)c2cccc(C(=O)O)c2)cc1", "outcome": "inactive"}
{"smiles": "CC/C(=N/NC(=O)c1ccc(Br)o1)c1ccc(Cl)cc1", "outcome": "inactive"}
{"smiles": "Cc1sc2nc(CSc3ccccc3)nc(N3CCN(C)CC3)c2c1C", "outcome": "inactive"}
{"smiles": "Cn1c(=O)nc2n(Cc3ccccc3)c3ccccc3cc-2c1=O", "outcome": "inactive"}
{"smiles": "CCOC(=O)NC(=S)Nc1ccc(C(C)(C)C)cc1Br", "potentiation": "249% (active)"}
{"smiles": "Oc1ccc2ccccc2c1N=Nc1nccs1", "potentiation": "426% (active)"}
{"smiles": "O=c1[nH]c2ccc(Cl)cc2c(-c2ccccc2)c1N1CCN(CCO)CC1", "outcome": "inactive"}
{"smiles": "Cc1ccc(Nc2c([N+](=O)[O-])ccc3nonc23)c(C)c1", "outcome": "inactive"}
{"smiles": "COc1cccc2sc(NNC(=O)c3nc4ccccc4s3)nc12", "potentiation": "420% (active)"}
{"smiles": "N#Cc1ccccc1NS(=O)(=O)c1cc2c3c(c1)CCC(=O)N3CCC2", "outcome": "inactive"}
{"smiles": "NC(=S)Nc1nc2ccccc2s1", "potentiation": "186% (active)"}
{"smiles": "Cc1cc(/C=N/NC(=O)c2nn(C)cc2Cl)c(C)n1-c1cccc(Br)c1", "outcome": "inactive"}
{"smiles": "Cc1ccc(-c2c(C)n([O-])c3c([n+]2=O)CCCC3)o1", "outcome": "inactive"}
{"smiles": "CCCN(Cc1ccccc1)C(=S)NC(=O)c1ccccc1[N+](=O)[O-]", "potentiation": "452% (active)"}
{"smiles": "CCC1Oc2ccc(C)cc2N(CC(=O)N(Cc2ccc(C)o2)C2CC(C)(C)NC(C)(C)C2)C1=O", "note": "(centres undefined)", "potentiation": "166% (active)"}
{"smiles": "COc1cc(/C=N/Nc2snc(SC)c2C#N)ccc1O", "outcome": "inactive"}
{"smiles": "C/C(=N\\NC(=S)Nc1cccc(C)c1)c1ccco1", "potentiation": "166% (active)"}
{"smiles": "CC(C)(C)C(=O)NC1CC2CCCC(C1)N2C(=O)Nc1ccccc1", "note": "(centres undefined)", "outcome": "inactive"}
{"smiles": "Fc1ccc(-c2csc(NC(=S)Nc3ccccc3)n2)cc1", "potentiation": "154% (active)"}
{"smiles": "O=C(NC(=S)Nc1ccc(N2CCCCC2)cc1)c1cccs1", "potentiation": "162% (active)"}
{"smiles": "Cc1ccc(C)c(S(=O)(=O)NCC(=O)N2CCCC2)c1", "outcome": "inactive"}
{"smiles": "CC1CN(S(=O)(=O)c2ccc(Cl)c(C(F)(F)F)c2)CC(C)O1", "note": "(centres undefined)", "outcome": "inactive"}
{"smiles": "S=c1[nH]c2ccc(Cl)cc2s1", "potentiation": "526% (active)"}
{"smiles": "Cc1ccc(Cn2c(SCC(=O)N3CC(=O)Nc4ccccc43)nc3ccccc3c2=O)cc1", "outcome": "inactive"}
{"smiles": "COc1ccc(S(=O)(=O)NCCCN2CCOCC2)cc1F", "outcome": "inactive"}
{"smiles": "O=C(NC(=S)Nc1ccc(N2CCOCC2)c(Cl)c1)c1sc2ccccc2c1Cl", "outcome": "inactive"}
{"smiles": "Cc1cc(Cl)n2nc(C)c(-c3ccc(Cl)cc3)c2n1", "potentiation": "340% (active)"}
{"smiles": "O=C(NC(=S)Nc1ccccc1N1CCCCC1)c1cccs1", "potentiation": "234% (active)"}
{"smiles": "Cc1ccc(C)c(NC(=S)NNC(=O)c2csc3c2CCC(C)C3)c1", "note": "(centres undefined)", "potentiation": "322% (active)"}
{"smiles": "Oc1c(N=NC(=S)Nc2ccccc2F)c2ccccc2n1Cc1ccccc1F", "potentiation": "169% (active)"}
{"smiles": "S=c1[nH]cnc2scc(-c3ccccc3)c12", "potentiation": "205% (active)"}
{"smiles": "CCc1nnc(SCC(=O)Nc2nnc(C)s2)n1CC1CCCO1", "note": "(centres undefined)", "potentiation": "274% (active)"}
{"smiles": "C=CCn1c(O)c(N=NC(=S)Nc2ccccc2C)c2cc(S(=O)(=O)N3CCOCC3)ccc21", "potentiation": "226% (active)"}
{"smiles": "CC(Oc1ccc(Br)cc1)c1nc2c3ccccc3nc(=S)n2[nH]1", "note": "(centres undefined)", "potentiation": "178% (active)"}
{"smiles": "O=C(NC(=S)Nc1ccccc1N1CCOCC1)c1cccc([N+](=O)[O-])c1", "outcome": "inactive"}
{"smiles": "Cc1nc2ccccn2c1C(=O)N/N=C/c1ccccc1", "outcome": "inactive"}
{"smiles": "COc1ccc(OCC(=O)Nc2cccc(C(C)=O)c2)cc1", "outcome": "inactive"}
{"smiles": "S=c1nc(-c2ccc(Br)cc2)oc2c1CCCC2", "outcome": "inactive"}
